Measurements: ChEMBL document CHEMBL1795294, “Modulation of the activity of histone acetyltransferases by long chain alkylidenemalonates (LoCAMs)” (Bioorg Med Chem, 2011)
Calls of active or inactive are those of the source. The rule behind the calls is not given here.

Assays:
[1] = target: CREB-binding protein (Homo sapiens) (UniProt Q92793); experiment: Inhibition of human recombinant KAT3A expressed in Escherichia coli BL21 using histone H4 peptide as substrate at 50 uM after 2 hrs relative to control
Chain of CREB-binding protein (Homo sapiens) (Q92793 2-2442 limits assumed): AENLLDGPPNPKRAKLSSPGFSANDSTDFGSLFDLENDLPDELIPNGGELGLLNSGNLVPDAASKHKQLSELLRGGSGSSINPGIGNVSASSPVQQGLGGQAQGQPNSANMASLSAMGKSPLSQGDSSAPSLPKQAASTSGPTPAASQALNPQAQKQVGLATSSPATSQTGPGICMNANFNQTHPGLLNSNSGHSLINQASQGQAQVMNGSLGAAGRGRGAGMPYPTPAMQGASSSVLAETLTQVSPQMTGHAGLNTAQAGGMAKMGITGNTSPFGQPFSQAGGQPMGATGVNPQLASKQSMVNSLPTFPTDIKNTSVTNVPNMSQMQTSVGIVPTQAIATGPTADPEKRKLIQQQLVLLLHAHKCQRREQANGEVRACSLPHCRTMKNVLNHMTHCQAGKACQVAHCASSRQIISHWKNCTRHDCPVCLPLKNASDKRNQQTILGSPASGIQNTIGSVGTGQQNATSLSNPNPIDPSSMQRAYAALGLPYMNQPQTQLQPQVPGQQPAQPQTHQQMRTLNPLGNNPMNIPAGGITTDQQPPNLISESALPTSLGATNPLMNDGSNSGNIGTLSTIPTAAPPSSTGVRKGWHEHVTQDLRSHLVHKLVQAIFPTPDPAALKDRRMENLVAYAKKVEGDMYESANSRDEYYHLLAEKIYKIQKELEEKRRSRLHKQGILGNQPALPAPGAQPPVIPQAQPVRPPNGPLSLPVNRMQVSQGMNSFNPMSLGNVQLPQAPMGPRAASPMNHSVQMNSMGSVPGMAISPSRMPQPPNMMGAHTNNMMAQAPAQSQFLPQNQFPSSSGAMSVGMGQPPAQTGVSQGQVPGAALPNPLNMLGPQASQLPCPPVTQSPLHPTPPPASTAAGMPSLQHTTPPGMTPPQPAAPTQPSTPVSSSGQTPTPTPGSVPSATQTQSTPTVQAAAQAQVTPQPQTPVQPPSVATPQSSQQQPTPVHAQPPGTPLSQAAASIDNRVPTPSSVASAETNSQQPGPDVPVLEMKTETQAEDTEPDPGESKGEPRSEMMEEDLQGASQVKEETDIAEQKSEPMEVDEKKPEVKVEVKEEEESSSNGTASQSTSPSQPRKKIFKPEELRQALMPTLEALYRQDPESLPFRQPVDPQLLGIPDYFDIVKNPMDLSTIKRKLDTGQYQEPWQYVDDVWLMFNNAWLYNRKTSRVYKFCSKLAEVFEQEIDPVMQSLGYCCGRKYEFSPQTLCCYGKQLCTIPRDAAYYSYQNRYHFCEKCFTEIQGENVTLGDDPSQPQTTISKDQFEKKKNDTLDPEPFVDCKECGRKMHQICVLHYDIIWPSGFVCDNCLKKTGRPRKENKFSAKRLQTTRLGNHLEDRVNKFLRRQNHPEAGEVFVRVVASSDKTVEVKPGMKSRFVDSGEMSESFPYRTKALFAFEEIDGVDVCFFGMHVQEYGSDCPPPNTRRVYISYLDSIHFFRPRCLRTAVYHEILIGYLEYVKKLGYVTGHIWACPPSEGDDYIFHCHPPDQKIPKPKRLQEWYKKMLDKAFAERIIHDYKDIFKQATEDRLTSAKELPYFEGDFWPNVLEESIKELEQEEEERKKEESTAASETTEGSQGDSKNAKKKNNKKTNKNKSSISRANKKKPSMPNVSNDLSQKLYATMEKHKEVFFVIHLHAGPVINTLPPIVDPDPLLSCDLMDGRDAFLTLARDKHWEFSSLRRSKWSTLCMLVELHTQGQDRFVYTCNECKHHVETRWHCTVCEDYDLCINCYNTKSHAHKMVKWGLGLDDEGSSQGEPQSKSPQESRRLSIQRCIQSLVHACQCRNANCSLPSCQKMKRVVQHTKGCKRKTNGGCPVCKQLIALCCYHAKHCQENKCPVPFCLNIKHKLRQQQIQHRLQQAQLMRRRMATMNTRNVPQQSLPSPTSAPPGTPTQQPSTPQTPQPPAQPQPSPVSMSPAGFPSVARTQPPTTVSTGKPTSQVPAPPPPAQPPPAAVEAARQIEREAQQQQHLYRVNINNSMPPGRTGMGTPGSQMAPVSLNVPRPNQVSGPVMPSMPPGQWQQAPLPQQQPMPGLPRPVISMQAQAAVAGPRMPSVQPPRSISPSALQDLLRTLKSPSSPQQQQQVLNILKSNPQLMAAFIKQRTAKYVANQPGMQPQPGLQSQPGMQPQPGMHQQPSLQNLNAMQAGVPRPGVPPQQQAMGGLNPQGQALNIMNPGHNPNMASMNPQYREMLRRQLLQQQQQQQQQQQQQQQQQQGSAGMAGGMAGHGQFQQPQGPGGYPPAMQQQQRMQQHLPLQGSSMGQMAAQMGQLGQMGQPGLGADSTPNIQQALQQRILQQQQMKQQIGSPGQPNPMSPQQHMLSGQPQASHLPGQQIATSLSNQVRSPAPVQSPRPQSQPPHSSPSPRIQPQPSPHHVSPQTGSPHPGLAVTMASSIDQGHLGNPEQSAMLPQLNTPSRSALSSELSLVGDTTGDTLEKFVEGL
Outline: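 Recombinant CBP fragment (aa 1098–1877) from E. coli BL21, affinity purified. Spotted on P81 paper in triplicate, washed with TCA/acetone, scintillation DPM compared with negative control, expressed as %.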

[2] = system: MCF7; experiment: Inhibition of histone acetyltransferase in human MCF7 cells assessed as increase of alpha-tubulin acetylation level at 15 and 30 uM after 15 mins by Western blotting
[3] = system: U-937; experiment: Cell cycle arrest in human U937 cells assessed as accumulation at S phase at 25 uM after 30 hrs using propidium iodide staining by flow cytometry; type: functional, cell-based
Outline: (§1)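 U937 cells kept at 200,000 cells/mL, 37 °C, 5% CO2, treated 30 h at 50 or 25 µM. Phase distribution by flow cytometry. Three independent experiments, mean ± SD.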

[4] = system: U-937; experiment: Induction of granulocytic differentiation in human U937 after […] using propidium iodide staining by FACS analysis; type: functional, cell-based
[5] = system: U-937; experiment: Inhibition of histone acetyltransferase in human U937 cells assessed as increase of histone H3 acetylation level at 50 uM after 15 mins by Western blotting; type: cell-based
Outline: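 U937 cells treated at 50 µM. Histones prepared by Triton extraction buffer lysis, then overnight 0.2 M HCl extraction at 4 °C, Bradford quantitation. Immunoblot with pan-acetyl-H3 antibody (1:1000), Ponceau Red staining as loading check.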

[6] = target: Histone deacetylase (Homo sapiens) (UniProt Q13547+O15379+Q9UBN7+Q92769+Q9UQL6+Q8WUI4+Q9BY41+Q96DB2+P56524+Q9UKV0+Q969S8); experiment: Inhibition of HDAC in human U937 cells at 50 uM after 15 mins by Western blotting; type: cell-based; conditions: U-937
[7] = system: U-937; experiment: Induction of apoptosis in human U937 cells at 25 uM after 30 hrs using annexin V/propidium iodide double-staining by FACS analysis; type: functional, cell-based
Outline: (§2)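 U937 cells at 200,000 cells/mL, 37 °C, 5% CO2, exposed 30 h at 50 or 25 µM. Dose–response runs used 5–200 µM, with IC50 taken as the concentration giving 50% apoptosis. Annexin V/propidium iodide double staining, apoptotic subpopulations counted by FACS. Three independent experiments, mean ± SD.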

[8] = target: Histone acetyltransferase KAT2B (Homo sapiens) (UniProt Q92831); experiment: Inhibition of human recombinant KAT2B using histone H4 peptide as substrate at 50 uM after 2 hrs
Chain of Histone acetyltransferase KAT2B (Homo sapiens) (Q92831 whole entry, looked up, the tested form may be a part): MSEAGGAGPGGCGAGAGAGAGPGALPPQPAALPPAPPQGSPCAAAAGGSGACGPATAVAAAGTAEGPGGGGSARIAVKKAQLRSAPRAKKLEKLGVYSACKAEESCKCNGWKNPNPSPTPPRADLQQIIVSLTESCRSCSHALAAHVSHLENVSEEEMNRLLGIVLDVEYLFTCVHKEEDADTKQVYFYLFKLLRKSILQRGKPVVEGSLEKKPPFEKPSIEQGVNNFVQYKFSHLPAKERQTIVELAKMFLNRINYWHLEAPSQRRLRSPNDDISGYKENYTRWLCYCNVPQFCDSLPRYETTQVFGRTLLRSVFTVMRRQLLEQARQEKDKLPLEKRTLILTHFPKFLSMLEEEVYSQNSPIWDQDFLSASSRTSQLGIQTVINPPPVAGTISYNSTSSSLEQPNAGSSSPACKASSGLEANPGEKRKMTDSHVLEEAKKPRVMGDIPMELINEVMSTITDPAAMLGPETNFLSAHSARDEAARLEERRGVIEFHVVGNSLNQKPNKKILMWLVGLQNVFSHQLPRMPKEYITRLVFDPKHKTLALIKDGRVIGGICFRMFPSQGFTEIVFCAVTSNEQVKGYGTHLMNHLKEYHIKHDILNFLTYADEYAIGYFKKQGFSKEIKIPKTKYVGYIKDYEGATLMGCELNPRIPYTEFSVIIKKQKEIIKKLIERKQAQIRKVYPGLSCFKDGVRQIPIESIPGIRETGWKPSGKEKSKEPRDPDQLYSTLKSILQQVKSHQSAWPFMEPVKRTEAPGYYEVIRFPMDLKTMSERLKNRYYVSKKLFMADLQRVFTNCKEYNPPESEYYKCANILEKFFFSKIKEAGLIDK
Outline: (§3)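 Human PCAF (200 ng) in KAT buffer with 10 µg histone H4 peptide (aa 2–24), 20 µM acetyl-CoA with 0.5 µCi/mL [3H]-acetyl-CoA, and compound at 50 µM final, 2 h at 37 °C. Spotted on P81 paper in triplicate, washed with TCA then acetone, scintillation counted. Activity given as % of untreated control (100%).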

[9] = system: U-937; experiment: Induction of apoptosis in human U937 cells at 50 uM after 30 hrs using annexin V/propidium iodide double-staining by FACS analysis; type: functional; outline: as §2
[10] = system: U-937; experiment: Inhibition of histone acetyltransferase in human U937 cells assessed as inhibition of acetylation of histone H4 at K8 at 50 uM after 24 hrs by Western blotting; type: cell-based
Outline: (§4)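 U937 cells treated 24 h at 50 µM. Acid-extracted histones (Triton buffer lysis, then 0.2 M HCl overnight at 4 °C) immunoblotted with site-specific antibodies (H3K9/K14/K18/K56ac, H4K5/K8/K16ac, pan-acetyl H4; 1:1000). Loading checked by Ponceau Red staining, or by histone H1 for pan-acetyl H4.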

[11] = target: Albumin (Bos taurus, UniProt P02769); experiment: Binding affinity to bovine serum albumin by surface plasmon resonance assay; conditions: cattle
Chain of Albumin (P02769 whole entry): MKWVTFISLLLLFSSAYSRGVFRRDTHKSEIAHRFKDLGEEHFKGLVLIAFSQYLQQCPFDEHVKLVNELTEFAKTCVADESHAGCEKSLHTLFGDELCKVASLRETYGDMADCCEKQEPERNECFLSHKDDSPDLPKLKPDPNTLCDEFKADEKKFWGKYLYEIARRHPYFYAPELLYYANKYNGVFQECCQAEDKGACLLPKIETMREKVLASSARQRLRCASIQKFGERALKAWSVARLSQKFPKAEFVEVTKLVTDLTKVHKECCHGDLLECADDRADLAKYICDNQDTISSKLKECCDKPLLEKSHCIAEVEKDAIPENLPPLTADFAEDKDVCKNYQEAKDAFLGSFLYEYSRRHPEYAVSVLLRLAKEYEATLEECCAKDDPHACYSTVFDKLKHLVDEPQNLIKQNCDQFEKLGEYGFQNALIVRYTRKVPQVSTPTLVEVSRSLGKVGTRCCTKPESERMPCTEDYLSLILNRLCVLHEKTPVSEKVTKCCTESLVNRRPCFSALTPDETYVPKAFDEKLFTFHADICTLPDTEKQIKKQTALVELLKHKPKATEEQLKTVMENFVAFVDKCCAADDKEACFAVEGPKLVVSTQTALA

[12] = system: U-937; experiment: Inhibition of histone acetyltransferase in human U937 cells assessed as inhibition of acetylation of histone H3 at K9 at 50 uM after 24 hrs by Western blotting; type: cell-based; outline: as §4
[13] = system: U-937; experiment: Cell cycle arrest in human U937 cells assessed as accumulation at S phase at 50 uM after 30 hrs using propidium iodide staining by flow cytometry; type: functional, cell-based; outline: as §1
[14] = system: U-937; experiment: Inhibition of histone acetyltransferase in human U937 cells assessed as inhibition of acetylation of histone H4 at K5 at 50 uM after 24 hrs by Western blotting; type: cell-based; outline: as §4
[15] = system: U-937; experiment: Inhibition of histone acetyltransferase in human U937 cells assessed as inhibition of acetylation of histone H3 at K18 at 50 uM after 24 hrs by Western blotting; type: cell-based; outline: as §4
[16] = system: U-937; experiment: Inhibition of histone acetyltransferase in human U937 cells assessed as inhibition of acetylation of histone H3 at K14 at 50 uM after 24 hrs by Western blotting; type: cell-based; outline: as §4
[17] = system: U-937; experiment: Induction of apoptosis in human U937 cells after 30 hrs using annexin V/propidium iodide double-staining by FACS analysis; type: functional, cell-based; conditions: U-937, 30 h; outline: as §2
[18] = target: Histone acetyltransferase p300 (Homo sapiens) (UniProt Q09472); experiment: Binding affinity to immobilized His6-tagged human full-length KAT3B expressed in Sf9 cells by surface plasmon resonance assay
[19] = system: U-937; experiment: Inhibition of histone acetyltransferase in human U937 cells assessed as inhibition of acetylation of histone H3 at K56 at 50 uM after 24 hrs by Western blotting; type: cell-based; outline: as §4
[20] = target: Histone acetyltransferase p300 (Homo sapiens) (UniProt Q09472); experiment: Binding affinity to His6-tagged immobilized human KAT3B catalytic domain expressed in Sf9 cells by surface plasmon resonance assay
[21] = system: U-937; experiment: Inhibition of histone acetyltransferase in human U937 cells assessed as inhibition of acetylation of histone H4 at K16 at 50 uM after 24 hrs by Western blotting; type: cell-based; outline: as §4
[22] = target: Histone acetyltransferase KAT2B (Homo sapiens) (UniProt Q92831); experiment: Increase of human recombinant KAT2B acetylation activity using histone H4 peptide as substrate at 50 uM after 2 hrs; outline: as §3
[23] = system: U-937; experiment: Inhibition of histone acetyltransferase in human U937 cells assessed as increase of pan-acetylated histone H4 level at 50 uM after 24 hrs by Western blotting; type: cell-based; outline: as §4
[24] = system: U-937; experiment: Inhibition of histone acetyltransferase in human U937 cells assessed as increase of acetylation of histone H3 at K9 at 50 uM after 24 hrs by Western blotting; type: cell-based; outline: as §4
[25] = system: U-937; experiment: Inhibition of histone acetyltransferase in human U937 cells assessed as increase of acetylation of histone H3 at K18 at 50 uM after 24 hrs by Western blotting; type: cell-based; outline: as §4

inhibition [1]	inhibition [6]	inhibition [8]	SMILES	inhibition [2]	Activity [3]	Activity [4]	inhibition [5]	Activity [7]	further results
Active	inactive		CCCCCCCCCCCCCC(C)=C(C(=O)OCC)C(=O)OCC	inactive	inactive	inactive	inactive	inactive	
Active	inactive	Active	CCCCCCCCCCCCCCCC1C(=O)OC(C)(C)OC1=O	inactive	inactive	inactive	inactive	inactive	
Active	inactive		CCCCCCCCCCCCCCC(C(=O)OCC)C(=O)OCC	inactive	inactive	inactive	inactive	inactive	
Active		Active	CCCCCCCCCCC=C(C(=O)OCC)C(=O)OCC	inactive		inactive	Active		Activity [9]: 25.4%; inhibition [10]: inactive; Activity [11]: Not Active; inhibition [12]: Active; Activity [13]: Active; inhibition [14]: Active; inhibition [15]: Active; inhibition [16]: Active; IC50 [17]: 156 µM; Activity [18]: Dose-dependent effect; inhibition [19]: Active; Activity [20]: inactive; inhibition [21]: Active
Active	inactive	Active	CCCCCCCCCCCCCCC=C1C(=O)OC(C)(C)OC1=O	inactive	inactive	inactive	inactive	inactive	
79%		Active	CCCCCCCCCCCCCCC=C(C(C)=O)C(C)=O	inactive		inactive	Active		Activity [9]: Active; inhibition [10]: inactive; Activity [11]: Not Active; inhibition [12]: Active; Activity [13]: Active; inhibition [14]: inactive; inhibition [15]: inactive; inhibition [16]: Active; Activity [18]: Dose-dependent effect; inhibition [19]: inactive; Activity [20]: inactive; inhibition [21]: inactive
Active	inactive		CCCCCCCCCCCCCCC(C)=C(C(=O)OCC)C(=O)OCC	inactive	inactive	inactive	inactive	inactive	
inactive		Active	CCCCCCCCCCCCC=C(C(=O)OCC)C(=O)OCC		inactive	inactive		inactive	inhibition [10]: inactive; inhibition [12]: Active; inhibition [14]: inactive; inhibition [15]: Active; inhibition [16]: inactive; inhibition [19]: inactive; inhibition [21]: inactive
Active	inactive	Active	CCCCCCCCCCCCCC(C(=O)OCC)C(=O)OCC	inactive	inactive	inactive	inactive	inactive	
Active	inactive		CCCCCCCCCCCCCC=C(C(=O)OCC)C(=O)OCC	inactive		inactive	Active		Activity [9]: 51.8%; inhibition [10]: inactive; Activity [11]: Not Active; inhibition [12]: Active; Activity [22]: Active; Activity [13]: Active; inhibition [14]: Active; inhibition [15]: Active; inhibition [16]: Active; IC50 [17]: 42.9 µM; Activity [18]: Dose-dependent effect; inhibition [19]: Active; Activity [20]: Dose-dependent effect; inhibition [21]: Active
Active	inactive		CCCCCCCCCCCCCCCC(C(=O)OCC)C(=O)OCC	inactive	inactive	inactive	inactive	inactive	
Active		Active	CCCCCCCCCCCC=C(C(=O)OCC)C(=O)OCC	inactive		inactive	Active		Activity [9]: 60.2%; inhibition [23]: Active; inhibition [24]: Active; inhibition [10]: inactive; Activity [11]: Not Active; Activity [13]: Active; inhibition [14]: Active; inhibition [16]: Active; IC50 [17]: 84.2 µM; Activity [18]: Dose-dependent effect; inhibition [19]: Active; Activity [20]: inactive; inhibition [21]: Active; inhibition [25]: Active
Active	inactive		CCCCCCCCCCCCCCCCC(O)=C(C(=O)OCC)C(=O)OCC	inactive	inactive	inactive	inactive	inactive	
Active	inactive		CCCCCCCCCCCCCCC(Cl)=C(C(=O)OCC)C(=O)OCC	inactive	inactive	inactive	inactive	inactive	Activity [22]: Active
52%	inactive		CCCCCCCCCCCCCCC(O)=C(C(=O)OCC)C(=O)OCC	inactive	inactive	inactive	inactive	inactive	Activity [22]: Active
62%			C=CC/C=C\C/C=C\CCCCCCCc1cccc(O)c1C(=O)O						
			CCCCCCCCCCCCCCC(N)=C(C(=O)OCC)C(=O)OCC		inactive	inactive		inactive	
